Screens from PubChem.
An excerpt weighted towards active compounds, which were near 2.1% of everything screened.
MT stabilizer – microtubule stabilizers in HeLa cells; HeLa tubulin immunostaining HCS, 24 h; share of cells brighter than vehicle mean+2SD; % tubulin-high responders, % at 10 µM; hit rate 0.83% among 200,000;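 active = plate Z-score above 3 for both tubulin-high and condensed-nucleus cell shares, with cell loss under 80%, at 10 µM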;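 also: anti alpha tubulin signal scored within the nucleus-defined area of each cell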
IEC-6 tox – IEC-6 cytotoxicity, counter-screen for KLF5 inhibitors | AID 1825 | inhibition, % at 5 µM | luminescence viability | hit rate 0.78% among 290,000;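 also: 0% = plate median of test compound wells and 100% = cytotoxic reference compound wells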
KLF5 inh – kruppel-like factor 5 inhibition; hit rate 0.23% among 290,000; DLD-1 KLF5 promoter-luciferase reporter, luminescence; AID 1700; inhibition, % at 5 µM;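 active = inhibition above a per-plate limit of that plate's mean compound inhibition plus 3 SD, cut at about 60% in these data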;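 also: 0% = DMSO wells and 100% = LY294002 at 200 µM; higher means less KLF5 promoter-driven luciferase light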
b-catenin transl – alters nuclear translocation of beta-catenin in HeLa cells | immunofluorescence imaging | nuclear translocation activity, % at 5 µM | hit rate 0.3% among 190,000;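 active = nuclear translocation activity above 50% at 5 µM, with a well cell count of 50 or more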;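 also: per-cell ratio of nuclear to cytoplasmic median beta-catenin stain intensity; plate controls were DMSO negative control for no effect and GSK-3 inhibitor IX positive control for full effect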
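System: HeLa cells, endogenous beta-catenin; compound dosing: 5 µM primary single dose, 0.1% DMSO, 0.02–20 µM confirmation series; incubation: 24 h compound exposure at 37°C, 5% CO2; signal: beta-catenin immunofluorescence imaging with DAPI; evaluation: % activation, nuclear-to-cytoplasmic median beta-catenin signal ratio per cell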
BaF3 parental – reduces parental Ba/F3 cell viability, JAK2V617F counter-screen; CellTiter-Glo ATP luminescence; inhibition, % at 5.6 µM; hit rate 1.1% among 220,000; AID 1486;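 active = inhibition above a per-campaign cutoff, the mean inhibition of all tested compounds plus 3 SD, cut at about 27% in these data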;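 also: 0% = DMSO wells and 100% = JAK Inhibitor I control wells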
Ba/F3 V617F tox – loss of viability in JAK2V617F-driven Ba/F3 cells; Ba/F3 EpoR-JAK2V617F viability, ATP luminescence; inhibition, % at 5.6 µM; hit rate 1.1% among 220,000;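 active = inhibition above the campaign mean plus 3 SD over all tested compounds, cut at about 24% in these data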;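 also: cytokine-independent growth of Ba/F3 cells driven by EpoR plus mutant JAK2; 0% = DMSO-treated cells and 100% = JAK inhibitor I control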
IEC-6 cytotox cf – IEC-6 cytotoxicity, confirmation assay | shares compounds with IEC-6 tox | IEC-6 rat intestinal epithelial viability, luminescence | inhibition, % at 5 µM | hit rate 63% among 1,900;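 also: 0% = vehicle and 100% = reference cytotoxic drug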
Starred values were filed as active, the others as inactive; nt = no result shown. Rule as the data show it, unless noted: active = inhibition above about 22%; inactive = the rest.

SMILES	MT stabilizer	IEC-6 tox	KLF5 inh	b-catenin transl	BaF3 parental	Ba/F3 V617F tox	IEC-6 cytotox cf
O=C(Nc1ccccc1)Nc1cc([N+](=O)[O-])ccc1F	6.2	1.3	-8.6	-2.1	3.0	-0.3	nt
CCC1CCCCN1CCCNC(=O)C1CCN(Cc2nc(-c3ccc(Cl)cc3)oc2C)CC1 (configuration not stated)	nt	47.4*	-35.1	nt	nt	nt	69.6*
CCOC(=O)c1[nH]c(C)c(/C(O)=C2\C(=O)C(=O)N(CCCN3CCOCC3)C2c2cccs2)c1C (configuration not stated)	nt	58.7*	32.9	-5.4	71.8*	69.7*	10.0
O=C(CN1CCOCC1)Nc1ccc(Cl)cn1	nt	1.8	-34.6	nt	nt	nt	nt
COc1ccccc1NC(=O)Cc1noc(CN(C)Cc2cccs2)n1	3.2	-10.3	-31.1	-0.8	4.1	1.7	nt
COc1cc(C(=O)Nc2ccc(N3CCN(C(=O)c4ccc(C)cc4)CC3)cc2)cc(OC)c1OC	nt	0.0	8.7	nt	nt	nt	nt
COc1ccc(/C=C/C(=O)O)cc1S(=O)(=O)N1CCCCC1	nt	4.2	-14.4	-1.8	-0.9	4.2	nt
Cc1ccc(-c2ccnc3c(Br)c(C)nn23)cc1	nt	28.4*	-13.7	nt	nt	nt	19.0
Cc1cccc(C)c1-n1c(C)nn(CCOc2ccccc2)c1=O	4.2	1.0	-3.0	-4.2	2.0	-0.1	nt
C/C(=N/NC(=O)CNC(=O)c1ccccn1)c1ccccc1	1.8	-2.9	5.4	0.1	5.8	-2.0	nt
O=C(c1c(Cl)nc2sccn12)N1CCN(c2cccc(Cl)c2)CC1	19.0*	63.2*	53.2	112.0*	75.9*	78.3*	43.7*
CCOC(=O)Nc1ccc2c(c1)N(C(=O)CNC)c1ccccc1CC2	nt	6.0	-17.3	nt	nt	nt	nt
Cc1ccc(C(=O)NCc2ccc(F)cc2)cc1NC1=NC2CS(=O)(=O)CC2S1 (configuration not stated)	nt	-1.8	-26.3	nt	nt	nt	nt
Cc1cc(C)nc(Nc2cccc(C(F)(F)F)c2)n1	nt	-14.9	-23.4	nt	nt	nt	nt
CCOc1ccc(N(C)S(=O)(=O)c2ccc(-c3cc(C)no3)s2)cc1	nt	56.9*	38.9	nt	nt	nt	38.1*
COc1ccc(/C=C2\COc3ccccc3C2=O)c(OC)c1	nt	26.0*	-58.3	nt	nt	nt	-2.6
Cc1cc(C(=O)NNc2ccc(Cl)cc2)no1	nt	45.4*	25.5	12.1	1.0	-3.5	-4.2
COc1cc(/C=C/c2ccc3cccc(O)c3n2)cc(OC)c1OC	nt	30.4*	-0.2	nt	nt	nt	3.8
Cc1ccc(Cn2nnnc2CN2CCC(NC(=O)C(C)(C)C)CC2)cc1	1.3	0.0	-22.0	-0.1	4.0	-4.2	nt
CCc1ccc(N(CC(=O)N2CCCCCC2)S(C)(=O)=O)cc1	nt	1.4	-17.7	nt	nt	nt	nt
O=C(Oc1c(CN2CCOCC2)cc(Cl)c2cccnc12)c1ccccc1Br	nt	24.5*	6.0	-2.7	1.3	-2.6	21.0
COc1ccc(Cl)cc1NC(=O)CN(C)CC(=O)Nc1cc(OC)c(OC)c(OC)c1	nt	40.1*	54.1	nt	nt	nt	32.8*
Cc1ccc(S(=O)(=O)N2c3ccc(S(N)(=O)=O)cc3CC2C)cc1 (configuration not stated)	2.4	4.5	4.7	-5.0	6.7	1.8	nt
O=C1NCCC/C1=N/Nc1cc(F)ccc1F	nt	-0.1	-84.0	-2.6	-2.1	1.6	nt
CCCCc1cc(=O)oc2cc(OCC(=O)NC3CCN(Cc4ccccc4)CC3)ccc12	nt	-6.0	-15.1	nt	nt	nt	nt
SMILES	MT stabilizer	IEC-6 tox	KLF5 inh	b-catenin transl	BaF3 parental	Ba/F3 V617F tox	IEC-6 cytotox cf
CCN(CC)c1ccc2c(-c3ccc(S(=O)(=O)O)cc3S(=O)(=O)[O-])c3ccc(=[N+](CC)CC)cc-3oc2c1	nt	9.0	-13.6	nt	nt	nt	nt
O=C(N/N=C/c1ccccn1)c1ccc(Cl)c(Cl)c1	nt	22.5*	-4.3	nt	nt	nt	11.4
O=C(c1cccc(F)c1)N1CCCN(C(=O)c2cccc(F)c2)CC1	1.4	-1.7	0.7	1.8	8.5	-5.4	nt
COc1ccc2c(c1)C(=O)N(c1ccc(C)cc1C)C(=O)C2(C)C	nt	1.7	11.6	nt	nt	nt	nt
COc1cc(/C=N/NC(N)=S)ccc1OC(=O)c1ccc(C)cc1	3.0	-1.8	-30.1	3.3	1.9	-1.3	nt
CC(Nc1ncnc2sccc12)c1ccccc1 (configuration not stated)	nt	29.0*	-7.9	nt	nt	nt	26.9*
